# ChEMBL document CHEMBL1124369, “Pyrido[3,4-e]-1,2,4-triazines and related heterocycles as potential antifungal agents” (1989)
# Key:
# [1] = tested on: Diutina rugosa; experiment: Antifungal activity against Candida rugosa; type: functional
# Method in brief: (§1)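 Agar dilution MIC. Twofold serial drug dilutions in yeast nitrogen base medium with 1% dextrose, 0.15% asparagine and 1.5% agar. Agar surfaces inoculated using a Steers multiple inocula replicator, then incubated at 35 °C for 24-48 h. MIC was recorded as the lowest concentration inhibiting visible growth. Amphotericin B, miconazole and nystatin served as controls.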
# [2] = tested on: Kluyveromyces marxianus; experiment: Antifungal activity against Candida pseudotropicalis; type: functional; method in brief: as §1
# [3] = tested on: Candida albicans; experiment: Antifungal activity against Candida stellatoidea; type: functional; method in brief: as §1
# [4] = tested on: Candida tropicalis; experiment: Antifungal activity against Candida tropicalis; type: functional; method in brief: as §1
# [5] = tested on: Aspergillus niger; experiment: Antifungal activity against Aspergillus niger; Range is 64-128; type: functional; method in brief: as §1
# [6] = tested on: Candida albicans; experiment: Antifungal activity against Candida albicans; type: functional; method in brief: as §1
# [7] = tested on: Mucor fragilis; experiment: Antifungal activity against Mucor fragilis; type: functional; method in brief: as §1
# [8] = tested on: Candida tropicalis; experiment: Antifungal activity against Candida tropicalis; Range is 32-64; type: functional; method in brief: as §1
# [9] = tested on: Aspergillus niger; experiment: Antifungal activity against Aspergillus niger; Range is 32-64; type: functional; method in brief: as §1
# [10] = tested on: Candida albicans; experiment: Antifungal activity against Candida albicans; Range is 32-64; type: functional; method in brief: as §1
# [11] = tested on: Candida parapsilosis; experiment: Antifungal activity against Candida parapsilosis; type: functional; method in brief: as §1
# [12] = tested on: Trichophyton benhamiae; experiment: Antifungal activity against Trichophyton mentagrophytes; type: functional, trychophyton mentagrophytes; method in brief: as §1
# [13] = tested on: Trichophyton rubrum; experiment: Antifungal activity against Trichophyton rubrum; Range is 8-32; type: functional
# [14] = tested on: Aspergillus niger; experiment: Antifungal activity against Aspergillus niger; type: functional; method in brief: as §1
# [15] = tested on: Trichophyton rubrum; experiment: Antifungal activity against Trichophyton rubrum; type: functional; method in brief: as §1
# [16] = tested on: Aspergillus niger; experiment: Antifungal activity against Aspergillus niger; Range is 16-32; type: functional; method in brief: as §1
# [17] = tested on: Candida albicans; experiment: Antifungal activity against Candida albicans; Range is 16-32; type: functional; method in brief: as §1
# [18] = tested on: Trichophyton rubrum; experiment: Antifungal activity against Trichophyton rubrum; Range is 1-2; type: functional; method in brief: as §1
# [19] = tested on: Candida tropicalis; experiment: Antifungal activity against Candida tropicalis; Range is 8-16; type: functional; method in brief: as §1
# [20] = tested on: Kluyveromyces marxianus; experiment: Antifungal activity against Candida pseudotropicalis; Range is 8-16; type: functional; method in brief: as §1
# [21] = tested on: Trichophyton rubrum; experiment: Antifungal activity against Trichophyton rubrum; Range is 2-4; type: functional; method in brief: as §1
# [22] = tested on: Trichophyton rubrum; experiment: Antifungal activity against Trichophyton rubrum; Range is 4-8; type: functional; method in brief: as §1
# [23] = tested on: Candida albicans; experiment: Antifungal activity against Candida albicans; Range is 64-128; type: functional; method in brief: as §1
# [24] = tested on: Candida albicans; experiment: Antifungal activity against Candida albicans; Range is 8-16; type: functional; method in brief: as §1
# [25] = tested on: Trichophyton benhamiae; experiment: Antifungal activity against Trichophyton mentagrophytes; Range is 4-8; type: functional, trychophyton mentagrophytes; method in brief: as §1
# [26] = tested on: Trichophyton rubrum; experiment: Antifungal activity against Trichophyton rubrum; Range is 64-128; type: functional
# [27] = tested on: Trichophyton benhamiae; experiment: Antifungal activity against Trichophyton mentagrophytes; Range is 64-128; type: functional, trychophyton mentagrophytes; method in brief: as §1
# [28] = tested on: Candida tropicalis; experiment: Antifungal activity against Candida tropicalis; Range is 8-32; type: functional; method in brief: as §1
# [29] = tested on: Trichophyton benhamiae; experiment: Antifungal activity against Trichophyton mentagrophytes; Range is 32-64; type: functional, trychophyton mentagrophytes; method in brief: as §1
# [30] = tested on: Trichophyton rubrum; experiment: Antifungal activity against Trichophyton rubrum; Range is 32-64; type: functional; method in brief: as §1
# [31] = tested on: Trichophyton benhamiae; experiment: Antifungal activity against Trichophyton mentagrophytes; Range is 16-32; type: functional; conditions: trychophyton mentagrophytes
Compound,MIC [1] [µg/mL],MIC [2] [µg/mL],MIC [3] [µg/mL],MIC [4] [µg/mL],MIC [6] [µg/mL],MIC [7] [µg/mL],MIC ([11]; Lodderomyces parapsilosis) [µg/mL],MIC [12] [µg/mL],MIC [14] [µg/mL],MIC [15] [µg/mL],further results
CCOc1ccc(-c2nnc3ccncc3n2)cc1,> 128,64,> 128,64,64,128,–,–,–,–,MIC [5]: 64 µg/mL
CCCc1nnc2ccncc2n1,64,16,64,–,–,64,64,32,–,–,MIC [8]: 32 µg/mL; MIC [9]: 32 µg/mL; MIC [10]: 32 µg/mL; MIC [13]: 8 µg/mL
c1cc2nnc(C3CC3)nc2cn1,64,16,64,32,16,16,–,–,32,–,–
Fc1ccc(-c2nnc3ccncc3n2)c(F)c1,–,32,–,16,–,–,16,8,–,2,MIC [16]: 16 µg/mL; MIC [17]: 16 µg/mL
Fc1cccc(-c2nnc3ccncc3n2)c1,16,8,32,–,16,16,16,4,–,–,MIC [18]: 1 µg/mL; MIC [16]: 16 µg/mL; MIC [19]: 8 µg/mL
c1ccc(-c2nnc3ccncc3n2)cc1,32,–,16,–,16,> 128,16,8,–,–,MIC [16]: 16 µg/mL; MIC [20]: 8 µg/mL; MIC [21]: 2 µg/mL; MIC [19]: 8 µg/mL
C(=C\N1CCCCC1)/c1nnc2ccncc2n1,–,128,–,128,–,–,128,16,–,–,MIC [22]: 4 µg/mL; MIC [5]: 64 µg/mL; MIC [23]: 64 µg/mL
c1ccc(-c2ccc(-c3nnc4ccncc4n3)cc2)cc1,> 128,128,> 128,128,128,128,–,–,–,–,MIC [5]: 64 µg/mL
c1ccc2cc(-c3nnc4ccncc4n3)ccc2c1,> 128,128,> 128,128,128,128,–,–,128,–,–
CN(C)/C=C/c1nnc2ccncc2n1,16,128,16,128,64,64,–,–,–,–,MIC [5]: 64 µg/mL
Cc1nnc2ccncc2n1,16,8,32,8,–,16,16,16,–,–,MIC [22]: 4 µg/mL; MIC [16]: 16 µg/mL; MIC [24]: 8 µg/mL
FC(F)(F)c1ccc(-c2nnc3ccncc3n2)cc1,> 128,128,> 128,128,–,> 128,128,64,128,–,MIC [23]: 64 µg/mL; MIC [13]: 8 µg/mL
Fc1ccc(-c2nnc3ccncc3n2)cc1,8,8,8,–,–,64,8,–,–,4,MIC [25]: 4 µg/mL; MIC [16]: 16 µg/mL; MIC [19]: 8 µg/mL; MIC [24]: 8 µg/mL
c1ccc2c3c(cnc2c1)NC1(CCCCC1)N=N3,–,128,–,128,128,–,128,64,128,64,–
c1ccc2nc(-c3nnc4ccncc4n3)cnc2c1,32,8,32,8,8,32,–,–,32,–,–
CN1CCN(/C=C/c2nnc3ccncc3n2)CC1,32,128,32,128,128,128,–,–,–,–,MIC [5]: 64 µg/mL
Cc1nc(C)c2nc(-c3ccncc3)nnc2c1N,> 128,128,> 128,128,128,64,–,32,–,16,MIC [5]: 64 µg/mL
c1cc2nnc(C3CCC3)nc2cn1,32,16,32,32,–,16,–,–,–,–,MIC [16]: 16 µg/mL; MIC [24]: 8 µg/mL
c1ccc(OCc2nnc3ccncc3n2)cc1,8,–,16,16,–,4,–,–,–,–,MIC [16]: 16 µg/mL; MIC [20]: 8 µg/mL; MIC [24]: 8 µg/mL
CCCCCCCCCCCCCCCCCc1nnc2ccncc2n1,> 128,128,> 128,128,128,128,–,–,128,–,–

Compound,MIC [1] [µg/mL],MIC [2] [µg/mL],MIC [3] [µg/mL],MIC [4] [µg/mL],MIC [6] [µg/mL],MIC [7] [µg/mL],MIC ([11]; Lodderomyces parapsilosis) [µg/mL],MIC [12] [µg/mL],MIC [14] [µg/mL],MIC [15] [µg/mL],further results
Cc1nnc2ncccc2n1,–,128,–,128,128,–,64,128,–,128,MIC [9]: 32 µg/mL
c1cnc(-c2nnc3ccncc3n2)cn1,64,32,64,64,64,64,–,–,–,–,MIC [9]: 32 µg/mL
CC1(C)N=Nc2c(cnc3ccccc23)N1,–,128,–,128,128,–,128,–,128,–,MIC [26]: 64 µg/mL; MIC [27]: 64 µg/mL
Cc1nnc2ccnc(C)c2n1,–,–,–,–,–,–,128,8,64,8,MIC [28]: 8 µg/mL; MIC [20]: 8 µg/mL; MIC [24]: 8 µg/mL
CC(C)(C)c1ccc(-c2nnc3ccncc3n2)cc1,> 128,128,> 128,128,128,128,–,–,128,–,–
CC1N=Nc2ncccc2N1 (stereo not drawn),–,64,–,64,64,–,64,–,–,–,MIC [9]: 32 µg/mL; MIC [29]: 32 µg/mL; MIC [13]: 8 µg/mL
c1ccc(-c2nnc3ccccc3n2)cc1,128,128,128,128,64,–,–,–,128,64,–
c1cc2c(cn1)NC1(CCCCC1)N=N2,–,128,–,128,128,–,128,–,128,–,MIC [29]: 32 µg/mL; MIC [30]: 32 µg/mL
Cc1nc(C)c2nc(-c3ccc(F)cc3)nnc2c1N,> 128,–,> 128,> 128,> 128,128,> 128,128,> 128,128,–
Fc1ccccc1-c1nnc2ccncc2n1,16,32,32,32,32,64,32,8,16,–,MIC [21]: 2 µg/mL
Cc1cc2nnc(-c3ccc(F)cc3)nc2c(C)n1,> 128,128,> 128,128,128,64,–,64,128,64,–
Cc1nnc2c(cnc3ccccc32)n1,–,32,–,32,32,–,32,32,–,32,MIC [16]: 16 µg/mL
FC(F)(F)c1nnc2ccncc2n1,16,–,16,32,–,8,–,–,32,–,MIC [20]: 8 µg/mL; MIC [17]: 16 µg/mL
c1cnc2nncnc2c1,–,32,–,64,64,–,32,32,–,32,MIC [16]: 16 µg/mL
CC1(C)N=Nc2ccncc2N1,–,128,–,128,128,–,128,128,128,128,–
Cc1nc(C)c2nc(-c3ccc(F)cc3)nnc2c1NC(=O)c1ccccc1,–,128,–,128,128,–,128,–,128,–,MIC [30]: 32 µg/mL; MIC [27]: 64 µg/mL
c1cc2nnc(C3CCCC3)nc2cn1,16,16,32,64,–,4,–,–,–,–,MIC [16]: 16 µg/mL; MIC [24]: 8 µg/mL
COc1cc(-c2nnc3ccncc3n2)cc(OC)c1OC,128,64,128,128,–,128,–,–,128,–,MIC [23]: 64 µg/mL
NYSTATIN,> 128,8,> 128,16,16,16,–,–,16,32,MIC [11]: 16 µg/mL; MIC [31]: 16 µg/mL
